From ChEMBL document CHEMBL4308910, “Metronidazole aryloxy, carboxy and azole derivatives: Synthesis, anti-tumor activity, QSAR, molecular docking and dynamics studies” (Bioorg Med Chem, 2019) come the findings set out here.

≈ marks a conversion by molar mass, not a printed value.

One assay relates to HT-29. In words: Cytotoxicity against human HT-29 cells after 24 hrs by MTT assay. It is filed as functional, cell-based. To be noted: HT-29, 24 h. The method, boiled down:
(§1)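 Cells were grown in DMEM with 10% FBS and penicillin/streptomycin at 37 °C under 5% CO2. Seeding was 1×10^4 cells/well for A549 and MCF-7, or 1.2×10^4 cells/well for HT-29, followed by 24 h attachment. Compounds came from DMSO stocks diluted in serum-free DMEM, 0.1–1000 µg/mL, DMSO <0.5%, triplicate wells, 24 h. MTT (5 mg/mL stock in PBS) 3–4 h at 37 °C in dark; DMSO-solubilised A570. IC50 from 3 runs, mean ± S.E.M.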

The subject of a further assay is MCF7. Kind of assay: Cytotoxicity against human MCF7 cells after 24 hrs by MTT assay. The following applies: MCF7, 24 h. It is filed as functional, cell-based. The method, boiled down: as §1
For assay [1], the system named is A549. In words: Cytotoxicity against human A549 cells after 24 hrs by MTT assay. It is filed as functional, cell-based. The following applies: A549, 24 h. The method, boiled down:
as §1
A general note: Tetrazolium dyes change colour on reduction, which living cells bring about.

The test system of assay [2] is A549. In words: Induction of apoptosis in human A549 cells assessed as early apoptotic cells at 90 ug/mL after 16 hrs by propidium iodide/Annexin V/7-AAD staining-based flow cytometric analysis (reference value: 0.01%). It is filed as functional. A general note: In flow cytometry, cells or beads pass a laser one at a time.
In assay [3] the test system is A549. Kind of assay: Induction of apoptosis in human A549 cells assessed as necrotic cells at 90 ug/mL after 16 hrs by propidium iodide/Annexin V/7-AAD staining-based flow cytometric analysis (reference value: 0.41%). The assay is classed as functional.
Assay [4] has as its system A549. Kind of assay: Induction of apoptosis in human A549 cells assessed as late apoptotic cells at 90 ug/mL after 16 hrs by propidium iodide/Annexin V/7-AAD staining-based flow cytometric analysis (reference value: 0.21%). It is filed as functional.
For assay [5], the system named is A549. Kind of assay: Induction of apoptosis in human A549 cells assessed as viable cells at 90 ug/mL after 16 hrs by propidium iodide/Annexin V/7-AAD staining-based flow cytometric analysis (reference value: 99.37%). The assay is classed as functional. To be noted: A549, 16 h, read-out: Activity.

A word on the IC50: it is the concentration that gives 50% inhibition. A higher IC50 goes with weaker potency in that assay. Regarding `Cc1ncc([N+](=O)[O-])n1CCn1cnc2ccccc21`, the IC50 worked out at 148 µg/mL (≈ 546 µM) with HT-29, 103 µg/mL (≈ 380 µM) with MCF7 and 219 µg/mL (≈ 809 µM) in the assay on A549 [1].
For `Cc1ncc([N+](=O)[O-])n1CCn1ccnc1`, in that order: 115 µg/mL (≈ 518 µM), 462 µg/mL (≈ 2090 µM) and 240 µg/mL (≈ 1080 µM).
For `Cc1ncc([N+](=O)[O-])n1CCCl`, in that order: 311 µg/mL (≈ 1640 µM), 480 µg/mL (≈ 2530 µM) and 300 µg/mL (≈ 1580 µM).
`Cc1ncc([N+](=O)[O-])n1CCOC(=O)c1ccc(Br)cc1`: the IC50 stood at 277 µg/mL (≈ 783 µM) in the assay on HT-29, 271 µg/mL (≈ 766 µM) with MCF7 and 194 µg/mL (≈ 548 µM) in the assay on A549 [1].
Take `Cc1ncc([N+](=O)[O-])n1CCOC(=O)c1ccccc1Cl`: the IC50 in the assay with HT-29 is 279 µg/mL (≈ 902 µM); with MCF7, 380 µg/mL (≈ 1230 µM); in the assay on A549 [1] it was 255 µg/mL (≈ 823 µM).
In the same order, the values of `Cc1ccc(C(=O)OCCn2c([N+](=O)[O-])cnc2C)cc1` are 359 µg/mL (≈ 1240 µM), 256 µg/mL (≈ 884 µM) and 184 µg/mL (≈ 636 µM).
`Cc1ncc([N+](=O)[O-])n1CCOc1ccc(Cl)c(Cl)c1`: the results for the Activity with A549 [2], in the assay with A549 [3] and in the assay with A549 [4] were 5.73%, 26.27% and 61.15%, respectively. The IC50 in the assay on HT-29 turned out to be 109 µg/mL (≈ 344 µM); with MCF7 it was 69.6 µg/mL (≈ 220 µM); in the assay on A549 [1], 77.9 µg/mL (≈ 246 µM). Besides, the viability at 90 µg/mL in the assay with A549 [5] is 6.85%.
In the case of `Cc1ncc([N+](=O)[O-])n1CCOc1ccccc1Cl`, the figures for the IC50 with HT-29, in the assay on MCF7 and in the assay on A549 [1] were 552 µg/mL (≈ 1960 µM), 378 µg/mL (≈ 1340 µM) and 574 µg/mL (≈ 2040 µM), respectively.
In the same order, the values of `Cc1cc(OCCn2c([N+](=O)[O-])cnc2C)ccc1Cl` are 159 µg/mL (≈ 537 µM), 188 µg/mL (≈ 635 µM) and 150 µg/mL (≈ 506 µM).
For `Cc1ncc([N+](=O)[O-])n1CCOC(=O)c1ccccc1F`, the IC50 in the assay on HT-29 was determined as 146 µg/mL (≈ 497 µM); in the assay with MCF7, 262 µg/mL (≈ 895 µM); in the assay with A549 [1], 170 µg/mL (≈ 578 µM).
In the same order, the values of `Cc1ncc([N+](=O)[O-])n1CCOc1ccc(F)cc1` are 102 µg/mL (≈ 386 µM), 85.8 µg/mL (≈ 324 µM) and 129 µg/mL (≈ 487 µM).
For `Cc1ncc([N+](=O)[O-])n1CCOc1ccc(F)c(Cl)c1`, in that order: 199 µg/mL (≈ 664 µM), 110 µg/mL (≈ 367 µM) and 122 µg/mL (≈ 407 µM).
Turning to `Cc1ncc([N+](=O)[O-])n1CCOc1ccc([N+](=O)[O-])cc1`, the IC50 is 116 µg/mL (≈ 396 µM) with HT-29, 127 µg/mL (≈ 433 µM) in the assay on MCF7 and 110 µg/mL (≈ 378 µM) with A549 [1].
`COc1ccccc1C(=O)OCCn1c([N+](=O)[O-])cnc1C`: the IC50 in the assay on HT-29 came to 283 µg/mL (≈ 926 µM); with MCF7, 447 µg/mL (≈ 1460 µM); in the assay on A549 [1], 289 µg/mL (≈ 947 µM).
In the same order, the values of `Cc1ncc([N+](=O)[O-])n1CCOc1ccccc1[N+](=O)[O-]` are 581 µg/mL (≈ 1990 µM), 583 µg/mL (≈ 1990 µM) and 573 µg/mL (≈ 1960 µM).
For `COc1cccc(C(=O)OCCn2c([N+](=O)[O-])cnc2C)c1`, in that order: 293 µg/mL (≈ 960 µM), 428 µg/mL (≈ 1400 µM) and 281 µg/mL (≈ 921 µM).
With `Cc1ncc([N+](=O)[O-])n1CCOC(=O)c1ccco1`, the IC50 in the assay with HT-29 is 287 µg/mL (≈ 1080 µM); in the assay with MCF7, 207 µg/mL (≈ 779 µM); in the assay on A549 [1] it was 167 µg/mL (≈ 631 µM).
For `Cc1ncc([N+](=O)[O-])n1CCOc1ccc(C#N)cc1`, the Activity in the assay with A549 [2] turned out to be 11.72%; in the assay with A549 [3] it was 9.96%; with A549 [4] it was 21.24%. In addition, the IC50 is 76.8 µg/mL (≈ 282 µM) in the assay with HT-29, 83.2 µg/mL (≈ 306 µM) in the assay on MCF7 and 79.8 µg/mL (≈ 293 µM) with A549 [1]. In the assay on A549 [5], the viability at 90 µg/mL turned out to be 57.1%.
Take `Cc1ncc([N+](=O)[O-])n1CCOc1cccc([N+](=O)[O-])c1`: the figures for the IC50 in the assay with HT-29, in the assay on MCF7 and in the assay with A549 [1] were 112 µg/mL (≈ 383 µM), 71.7 µg/mL (≈ 245 µM) and 108 µg/mL (≈ 371 µM), respectively.
For `Cc1ncc([N+](=O)[O-])n1CCOc1ccccc1`, in that order: 134 µg/mL (≈ 543 µM), 106 µg/mL (≈ 430 µM) and 107 µg/mL (≈ 435 µM).
In the same order, the values of `Cc1ncc([N+](=O)[O-])n1CCn1nnc2ccccc21` are 538 µg/mL (≈ 1980 µM), 384 µg/mL (≈ 1410 µM) and 701 µg/mL (≈ 2580 µM).
`Cc1nccn1CCn1c([N+](=O)[O-])cnc1C`: the figures for the IC50 in the assay with HT-29, in the assay with MCF7 and with A549 [1] were 142 µg/mL (≈ 604 µM), 157 µg/mL (≈ 668 µM) and 195 µg/mL (≈ 831 µM), respectively.
Turning to `Cc1ncc([N+](=O)[O-])n1CCOc1ccc2ccccc2c1`, the Activity was 10.13% in the assay on A549 [2], 12.96% with A549 [3] and 29.33% with A549 [4]. Moreover, the IC50 in the assay with HT-29 was 94.8 µg/mL (≈ 319 µM); with MCF7 it was 64.9 µg/mL (≈ 218 µM); in the assay on A549 [1], 96.1 µg/mL (≈ 323 µM). The viability at 90 µg/mL in the assay with A549 [5] amounted to 47.6%.
For `Cc1cc(OCCn2c([N+](=O)[O-])cnc2C)ccc1F`, the IC50 in the assay with HT-29 was 140 µg/mL (≈ 503 µM); in the assay with MCF7, 116 µg/mL (≈ 415 µM); with A549 [1], 226 µg/mL (≈ 808 µM).
Turning to `Cc1ccc(S(=O)(=O)OCCn2c([N+](=O)[O-])cnc2C)cc1`, the IC50 stood at 328 µg/mL (≈ 1010 µM) in the assay with HT-29, 160 µg/mL (≈ 491 µM) in the assay with MCF7 and 196 µg/mL (≈ 603 µM) in the assay with A549 [1].
`CN(Cc1cnc2nc(N)nc(N)c2n1)c1ccc(C(=O)N[C@@H](CCC(=O)O)C(=O)O)cc1` [METHOTREXATE]: the IC50 was 47.8 µg/mL (≈ 105 µM) in the assay on HT-29, 31.5 µg/mL (≈ 69.3 µM) in the assay with MCF7 and 39.3 µg/mL (≈ 86.5 µM) in the assay with A549 [1].
For `Cc1ncc([N+](=O)[O-])n1CCOC(=O)c1ccccc1` [METRONIDAZOLE BENZOATE], in that order: 288 µg/mL (≈ 1050 µM), 245 µg/mL (≈ 889 µM) and 281 µg/mL (≈ 1020 µM).
On to `Cc1ncc([N+](=O)[O-])n1CCO` [METRONIDAZOLE], for which the IC50 in the assay on HT-29 was determined as 278 µg/mL (≈ 1620 µM); in the assay with MCF7 it was 348 µg/mL (≈ 2030 µM); in the assay with A549 [1], 224 µg/mL (≈ 1310 µM).
